Compounds with a hit are over-represented: about 4.5% of the library has one in this group of screens.
OX1R antag-1: OX1R (HCRTR1) antagonists, primary screen, fluorescence, CHO/OX1R cells, Fluo-8 calcium, orexin A | Orexin/Hypocretin receptor type 1 (Homo sapiens), O43613 | Fluo-8 calcium fluorescence | inhibition, % at 5 µM | 0.43% of 330,000 active | AID 434989, 2010;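 active means inhibition above its plate's threshold, mean inhibition of all tested compounds on the plate plus 3 SD, cut at about 37% in these data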;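 further: 0% = orexin A challenge wells and 100% = SB-334867-A antagonist wells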
GPR7 antagonist: GPR7 receptor antagonists, primary screen, cell-based, fluorescence, single concentration. GPR7-expressing cells, fluorescence antagonist assay. inhibition, % at 4.4 µM. 1.1% of 290,000 active; in the data active means inhibition above about 16%, passing the limit was not always enough;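 further: cells stimulated with the agonist NPW; 0% = agonist with vehicle and 100% = vehicle without agonist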
Target sequence (P48145 whole entry, looked up): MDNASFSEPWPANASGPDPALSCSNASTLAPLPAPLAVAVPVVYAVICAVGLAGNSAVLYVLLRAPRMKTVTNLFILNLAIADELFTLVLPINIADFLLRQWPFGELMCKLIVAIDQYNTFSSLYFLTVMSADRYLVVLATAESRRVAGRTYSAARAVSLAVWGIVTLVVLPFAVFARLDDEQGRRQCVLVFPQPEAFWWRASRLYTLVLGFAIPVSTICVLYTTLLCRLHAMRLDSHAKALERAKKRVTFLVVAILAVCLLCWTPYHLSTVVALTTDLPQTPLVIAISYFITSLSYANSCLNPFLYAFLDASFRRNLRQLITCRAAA
TAAR1 ag: human TAAR1 agonists, primary screen, Fluo-8 calcium fluorescence, CHO RD-HGA16 cells | Trace amine-associated receptor 1 (Homo sapiens), Q96RJ0 | vehicle wells 0%, saturating PEA agonist 100% | activation, % at 3 µM | 0.99% of 360,000 active | AID 624467, 2012;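 active means activation above the mean activation of all test compounds in the run plus 3 SD, cut at about 38% in these data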
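Repeats: no replicates (n 1) | Material: CHO-derived RD-HGA16 cells with stable Gα16 and human TAAR1 | Technique: Kinetic Fluo-8 calcium fluorescence | Schedule: 17-24 h seeding, 75 min 37 °C dye, 30 min RT | Evaluation: % activation from peak over basal fluorescence ratio, DMSO-to-PEA scaled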
OX1R antag-2: antagonists of human orexin 1 receptor (OX1R); Orexin/Hypocretin receptor type 1 (Homo sapiens), O43613; OX1R-expressing cells, FRET antagonist read-out; inhibition, % at 6.6 µM; 1.8% of 330,000 active; AID 485270, 2010; in the data active means inhibition mostly above about 38%, no sharp cut-off; inactive means mostly below about 40%;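 further: 0% = agonist challenge alone and 100% = reference antagonist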
TAAR1 antag: human TAAR1 antagonists, primary screen, Fluo-8 calcium fluorescence, CHO RD-HGA16 cells; Trace amine-associated receptor 1 (Homo sapiens), Q96RJ0; antagonist; inhibition, % at 3 µM; 1.5% of 360,000 active; AID 624466, 2012;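 active means inhibition above a per-plate cutoff, the mean inhibition of test compounds on that plate plus 3 SD, cut at about 49% in these data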;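 further: 0% = DMSO plus EC80 beta-PEA response and 100% = DMSO alone without agonist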
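Test system: CHO RD-HGA16 cells bearing hTAAR1 | Reagent: β-PEA, EC80 | Compound dosing: 3 µM, single point | Schedule: Dye loading 75 min at 37 °C, then 30 min room temperature | Signal: Calcium fluorescence with Fluo-8 | Evaluation: Percent inhibition of PEA-evoked calcium signal, max/basal emission ratio | Control set: DMSO-only wells and EC80 β-PEA-stimulated wells | Repeats: Singlicate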
CHO parental Ca: ATP-evoked calcium signal inhibitors, parental CHO, primary screen, counter-screen for OX1R antagonist project, cell-based, fluorescence, Fluo-8 calcium dye | parental CHO-K1, ATP-induced calcium, Fluo-8 fluorescence | inhibition, % at 5.6 µM | 0.63% of 330,000 active | AID 463079, 2010;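 active means inhibition above that plate's mean sample inhibition plus 3 SD, cut at about 26% in these data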;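 further: 0% = ATP-challenged DMSO wells and 100% = DMSO wells without ATP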
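Assay system: untransfected parental CHO cell line. Also added: ATP agonist challenge. Dosing: one dose, 5.6 µM nominal. Measured by: Fluo-8 fluorescence. Read-out: % inhibition. Benchmarks: ATP wells versus no-ATP DMSO wells. Repeats: no replicates.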
GPR7 antag cf: GPR7 receptor antagonists, confirmation, cell-based, fluorescence, single concentration; shares compounds with GPR7 antagonist; GPR7-expressing cells, calcium fluorescence antagonist mode; inhibition, % at 4.4 µM; 52% of 2,400 active; AID 1952, 2009; in the data active means inhibition above about 24%;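 further: stimulated with the GPR7 agonist NPW; 0% = agonist plus vehicle and 100% = vehicle alone without agonist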
MCHR1 antag: MCHR1 antagonists in cells, counter-screen for GPR7 antagonist project, cell-based, fluorescence, human | shares compounds with GPR7 antagonist | inhibition, % at 4.4 µM | 62% of 2,400 active | MCHR1-expressing cells, fluorescence antagonist assay | AID 2148, 2009; in the data active means inhibition above about 22%;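 further: 0% = vehicle with agonist and 100% = vehicle without agonist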
Starred values were filed as active, the others as inactive; nt = not tested or not shown.

SMILES	OX1R antag-1	GPR7 antagonist	TAAR1 ag	OX1R antag-2	TAAR1 antag	CHO parental Ca	GPR7 antag cf	MCHR1 antag
COc1ccc(C(CNC(=O)c2ccc(S(=O)(=O)Nc3ccc(F)cc3)cc2)N(C)C)cc1 (stereo unspecified)	-2.5	54.3*	45.1*	19.3	16.8	1.9	50.8*	49.0*
Cn1cnnc1SCc1ccc(C(=O)N=Nc2c(O)n(Cc3ccc(Cl)cc3)c3ccccc23)cc1	1.0	-4.3	10.2	12.3	23.7	-16.7	nt	nt
CN(C)CCCN(C(=O)c1ccc2c(c1)OCCO2)c1nc2ccc(Cl)cc2s1	6.1	51.1*	14.6	11.1	34.5	12.0	61.0*	45.6*
COc1ccc(S(=O)(=O)Oc2ccccc2C(=S)N2CCOCC2)cc1	-11.3	-9.0	1.0	20.9	-1.3	-3.3	nt	nt
Fc1ccc(CNCCC(Cc2ccccc2)c2ccco2)cc1 (stereo unspecified)	-2.2	28.6*	10.9	-3.4	-9.3	-8.5	43.8*	39.7*
Cc1cc(-c2ccc(S(=O)(=O)N3CCN(c4cccc(C)c4C)CC3)s2)on1	-2.2	29.0*	2.7	18.9	-3.0	3.9	14.5	39.6*
NC(=O)c1nsc(C(=O)N(Cc2ccccc2F)C(C(=O)NCC2CCCO2)c2ccc(F)cc2)c1N (stereo unspecified)	-11.2	-4.9	9.2	17.4	21.6	-13.4	nt	nt
COc1ccccc1-c1nnc2sc(COc3ccc(F)cc3)nn12	-27.9	42.3*	6.0	15.7	8.9	-32.5	17.0	52.3*
Cc1nnc(Sc2cc(NCCO)c([N+](=O)[O-])c3nonc23)s1	nt	-0.7	-0.6	nt	-5.4	nt	nt	nt
Cc1ccc2sc(N(CCCN(C)C)C(=O)CCS(=O)(=O)c3ccccc3)nc2c1C	-9.7	47.6*	24.1	1.6	5.0	-6.6	43.2*	50.6*
CC1CCN(CC(O)COC2CC(C)CCC2C(C)C)CC1 (stereo unspecified)	-6.6	23.4*	13.7	10.7	-0.9	-25.6	17.7	14.7
Cc1nc(NCCCn2ccnc2)c2ccccc2n1	-1.6	2.3	8.3	4.9	-0.3	-12.4	nt	nt
CCN(Cc1cc(OC)c(OC)c(OC)c1)S(=O)(=O)c1ccccc1Br	nt	nt	5.2	nt	27.1	nt	nt	nt
c1ccc(Nc2ncnc3sc4c(c23)CCC4)cc1	-21.0	-6.5	23.2	7.3	-13.4	-15.2	nt	nt
CC(C)n1c(-c2ccco2)csc1=Nc1cccnc1	35.6	29.6*	6.3	73.9*	11.3	48.5*	36.0*	51.7*
COc1ccc(OC(=O)c2cc3cc(Cl)ccc3oc2=O)cc1	-9.7	45.9*	0.9	3.2	3.5	-4.5	-8.8	-2.2
Clc1ccccc1-c1nnn(Cc2ccc(-c3nn[nH]n3)cc2)n1	-16.3	23.7*	13.7	24.6	-4.0	-1.5	28.7*	18.7
COc1ccc(C(=O)NC(C)c2csc(C)n2)cc1OC1CCN(C(C)=O)CC1 (stereo unspecified)	-12.4	-4.3	3.8	1.2	-12.9	-10.0	nt	nt
Cc1nn(CC(=O)Nc2c(C)n(C)n(-c3ccccc3)c2=O)c(C)c1[N+](=O)[O-]	-7.0	5.7	3.6	11.2	-8.4	-8.1	nt	nt
COCCNC(=O)C1(C)CCCN(Cc2cn(C)c3ccccc23)C1 (stereo unspecified)	nt	nt	0.5	nt	-22.7	nt	nt	nt
O=C(O)CC(NC(=O)C1c2ccccc2Oc2ccccc21)c1ccc(Cl)cc1 (stereo unspecified)	-20.8	34.9*	-0.9	15.3	-0.9	-10.9	2.7	4.3

Source: PubChem BioAssay
